From ChEMBL document CHEMBL1154760, “Optimization of a pipemidic acid autotaxin inhibitor” (J Med Chem, 2010)
Activity calls are given as the source filed them. The calls are words filed in the database; no cut-off is given here.

How the values were obtained:
Autotaxin [1] = molecular target: T1, Autotaxin (Homo sapiens, UniProt Q13822); test: Noncompetitive type inhibition of human autotaxin at free state isolated from MDA-MB-231 cells assessed as blockade of FS3 substrate hydrolysis by FRET assay; assay type: cell-based
Autotaxin [2] = molecular target: T1, Autotaxin; test: Noncompetitive type inhibition of human autotaxin at enzyme-substrate complex isolated from […] assessed as blockade of FS3 substrate hydrolysis by FRET assay
In short: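 ATX source: ~10× concentrated serum-free conditioned medium from MDA-MB-435 cells, buffer-exchanged into 50 mM Tris pH 7.4 with 20% ethylene glycol. FS-3 300 nM–20 μM with three inhibitor levels, including zero. Buffer: 50 mM Tris pH 8.0, 140 mM NaCl, 5 mM KCl, 1 mM CaCl2/MgCl2, 30 μM stripped BSA. Run at 37 °C, ex485/em528. Ki′ from simultaneous nonlinear fit to four inhibition models; lowest residual error chosen.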

[3] = molecular target: T2, Glycerophosphocholine cholinephosphodiesterase ENPP6 (Homo sapiens) (UniProt Q6UWR7); test: Inhibition of NPP6 expressed in HEK293 cells assessed as para-nitrophenylphosphoryl choline hydrolysis; assay type: cell-based
T2 sequence (whole entry): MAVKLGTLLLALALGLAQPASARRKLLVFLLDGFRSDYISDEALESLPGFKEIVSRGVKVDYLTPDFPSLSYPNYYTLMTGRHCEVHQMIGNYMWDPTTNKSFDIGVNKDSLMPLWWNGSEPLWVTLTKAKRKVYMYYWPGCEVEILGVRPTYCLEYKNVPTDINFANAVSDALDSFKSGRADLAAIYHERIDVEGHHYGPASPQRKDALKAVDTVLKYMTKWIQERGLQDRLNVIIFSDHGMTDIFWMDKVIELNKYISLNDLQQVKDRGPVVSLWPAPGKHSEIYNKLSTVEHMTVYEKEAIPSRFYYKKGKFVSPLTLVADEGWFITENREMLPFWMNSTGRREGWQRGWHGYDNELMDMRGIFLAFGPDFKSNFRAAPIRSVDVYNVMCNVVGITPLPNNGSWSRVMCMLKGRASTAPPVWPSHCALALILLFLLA
In short: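 NPP6 from conditioned medium of HEK293 cells transiently transfected with human NPP6. Inhibitor at 10 μM in 1% DMSO. Substrate pNPPC at 10 mM in 100 mM Tris-HCl pH 9.0 with 500 mM NaCl and 0.05% Triton X-100, 37 °C. Absorbance read at 1 h, normalized to vehicle after cell-free-medium blank. Mean ± SD of ≥3 wells.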

[4] = molecular target: T3, Ectonucleotide pyrophosphatase/phosphodiesterase family member 7 (Homo sapiens) (UniProt Q6UWV6); test: Inhibition of NPP7 expressed in HEK293 cells assessed as para-nitrophenylphosphoryl choline hydrolysis; assay type: cell-based
T3 sequence (whole entry): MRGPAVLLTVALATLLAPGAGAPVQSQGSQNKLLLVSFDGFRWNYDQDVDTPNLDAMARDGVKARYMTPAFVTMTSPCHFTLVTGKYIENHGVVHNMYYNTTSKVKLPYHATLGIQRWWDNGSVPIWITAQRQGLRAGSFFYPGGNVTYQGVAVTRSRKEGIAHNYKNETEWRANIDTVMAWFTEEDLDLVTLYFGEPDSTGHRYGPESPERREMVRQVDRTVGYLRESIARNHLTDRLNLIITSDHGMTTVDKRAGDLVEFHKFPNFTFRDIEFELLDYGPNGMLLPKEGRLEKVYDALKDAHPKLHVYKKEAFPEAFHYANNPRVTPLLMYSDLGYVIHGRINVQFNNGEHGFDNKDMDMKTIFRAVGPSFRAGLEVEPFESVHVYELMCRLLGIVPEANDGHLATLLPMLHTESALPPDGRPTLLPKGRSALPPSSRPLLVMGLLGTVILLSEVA
In short: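 NPP7 from concentrated conditioned medium of transfected HEK293 cells (human NPP7). Inhibitor at 10 μM in 1% DMSO. Substrate pNPPC at […] in 50 mM Tris-HCl pH 8.5 with 150 mM NaCl and 10 mM taurocholic acid, no EDTA, 37 °C. Absorbance taken at 1 h, vehicle-normalized after blank. Mean ± SD of ≥3 wells.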

Autotaxin [5] = molecular target: T1, Autotaxin; test: Competitive inhibition of human autotaxin at free state isolated from MDA-MB-231 cells assessed as blockade of FS3 substrate hydrolysis by FRET assay; assay type: cell-based

| Ki (Autotaxin [1]) | Ki (Autotaxin [2]) | Activity [3] | Activity [4] | Ki (Autotaxin [5]) | SMILES |
| --- | --- | --- | --- | --- | --- |
| 13.2 µM | 13.2 µM | inactive | inactive |  | CCn1cc(C(=O)O)c(=O)c2cnc(N3CCN(C(=S)Nc4ccc(C(F)(F)F)cc4)CC3)nc21 |
|  |  | inactive | inactive |  | CCn1cc(C(=O)O)c(=O)c2cnc(N3CCN(C(=S)Nc4cccc(Cl)c4)CC3)nc21 |
|  |  | inactive | inactive | 4 µM | CCn1cc(C(=O)O)c(=O)c2cnc(N3CCN(C(=S)Nc4cc(C(F)(F)F)cc(C(F)(F)F)c4)CC3)nc21 |
|  |  | inactive | inactive |  | CCn1cc(C(=O)O)c(=O)c2cnc(N3CCN(C(=S)Nc4ccc(F)cc4)CC3)nc21 |
|  |  | inactive | inactive |  | CCn1cc(C(=O)O)c(=O)c2cnc(N3CCN(C(=S)Nc4ccc(I)cc4)CC3)nc21 |
|  |  | inactive | inactive |  | CCn1cc(C(=O)O)c(=O)c2cnc(N3CCN(C(=S)Nc4cccc(OC)c4)CC3)nc21 |
|  |  | inactive | inactive |  | CCn1cc(C(=O)O)c(=O)c2cnc(N3CCN(C(=S)Nc4ccc(C)cc4)CC3)nc21 |
| 0.2 µM |  |  |  |  | CCCCCCCCc1ccc(CCC(N)(CO)CCCP(=O)(O)O)cc1 (centres undefined) |
|  |  | inactive | inactive |  | CCn1cc(C(=O)O)c(=O)c2cnc(N3CCN(C(=S)Nc4cccc(F)c4)CC3)nc21 |
|  |  | inactive | inactive | 4.5 µM | CCn1cc(C(=O)O)c(=O)c2cnc(N3CCN(C(=S)Nc4cccc(C)c4)CC3)nc21 |
|  |  | inactive | inactive | 7.1 µM | CCn1cc(C(=O)O)c(=O)c2cnc(N3CCN(C(=S)Nc4ccc5nsnc5c4)CC3)nc21 |
|  |  | inactive | inactive |  | CCn1cc(C(=O)O)c(=O)c2cnc(N3CCN(C(=S)Nc4cc(Cl)ccc4Cl)CC3)nc21 |
|  |  | inactive | inactive | 5.7 µM | CCn1cc(C(=O)O)c(=O)c2cnc(N3CCN(C(=S)Nc4ccc(Cl)cc4)CC3)nc21 |
|  |  | inactive | inactive |  | CCn1cc(C(=O)O)c(=O)c2cnc(N3CCN(C(=S)Nc4cccc(I)c4)CC3)nc21 |
|  |  | inactive | inactive | 4.2 µM | CCn1cc(C(=O)O)c(=O)c2cnc(N3CCN(C(=S)Nc4cc(C)cc(C)c4)CC3)nc21 |
|  |  | inactive | inactive | 0.7 µM | CCn1cc(C(=O)O)c(=O)c2cnc(N3CCN(C(=S)Nc4cccc(C(F)(F)F)c4)CC3)nc21 |
